The data set has as its system MS2 coat protein. The data set is described as follows: apparent Kd, MS2 coat protein; higher = weaker binding; RNA-MaP array; FMN 200 µM where present. Put shortly:
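Each design was made on Illumina sequencing-chip clusters by stalled E. coli RNA polymerase and titrated with SNAP-549-labelled MS2 coat protein from 0.7 or 1.5 nM, doubling to 3 µM, in the absence and then the presence of constant ligand. The buffer was 100 mM Tris-HCl pH 7.5, 80 mM KCl, 4 mM MgCl2, BSA, DTT, yeast tRNA and Tween-20. The apparent Kd is the median of filtered per-cluster fits of binding curves, with green signal normalised to red-channel RNA signal and control-cluster median Fmax.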

Where [1] appears, read: designed as: ON switch for flavin mononucleotide, no ligand.
Setting [2] is: ligand present: flavin mononucleotide, designed as: ON switch for flavin mononucleotide.
Where [3] appears, read: designed as: OFF switch for flavin mononucleotide, no ligand.
[4] abbreviates: ligand present: flavin mononucleotide, designed as: OFF switch for flavin mononucleotide.

For “UCCUACAUGGGAGGAUAUCCUCAAGAGACAUGAGGAUCACCCAUGUAUUAUAUGCCUCAUGGCAUGGAGAAGGCCCAUGUAGGU”, the apparent Kd (as a rule, the concentration giving half-maximal binding under the conditions of the assay) amounted to 0.205 µM under setting [1] and 0.157 µM under setting [2].

“AUAAGUGCAGGAUAUACGAAAUGCUAGCGAAAGCUAGCAUAACAUGAGGAUCACCCAUGUAGAAGGGCACAAUA”: the “apparent Kd” value is, setting by setting: under setting [3], 0.0284 µM; under setting [4], 0.0215 µM.

For the sequence “AGAUAUAACUCAGGAUAUCAGCAUGGGUAGAUUACAUGAGGAUCACCCAUGUGCAUGUCCCGGCAUGAGAAGGGAGUAACGCAA”, the “apparent Kd” value reads like this: under setting [1], 0.0818 µM; under setting [2], 0.0274 µM.

As for “UCAUACGAUGAGGAUAUCUCCGUUAAAGUAUGUAGAGAAGGCGUUACAUGAGGAUCACCCAUGUUUGUGGGCAG”, the “apparent Kd” value reads like this: under setting [3], 0.304 µM; under setting [4], 0.385 µM.

For “CAGUCUACAGGAUAUACAUGAGGAUCACCCAUGUAAAUUCACUUUCAGUAGUCUACAUGUAGAAGGGUAGACUG”, the “apparent Kd” value came out at 0.0213 µM under setting [3] and 0.0403 µM under setting [4].

In the case of “CUCAAACAUGAGGAUCACCCAUGUGUUGUCAUGGGAGGAUAUCCCAGUUCGUUGUAGUCGGGAGAAGGCCUAUGUC”, the “apparent Kd” value runs as follows: under setting [1], 0.0674 µM; under setting [2], 0.0286 µM.

Consider “AAAGGGAUUACGGAGGAUAUGGAAAAAAAAACAUGAGGAUCACCCAUGUCAAAAAAAAAAAAGGACCAGAAGGCCGUAAUCUCAAA”, for which the “apparent Kd” value was found to be 0.0273 µM under setting [1] and 0.0189 µM under setting [2].

Turning to “UGUCGGAGCAGAGGAUAUUACAUGAGGAUCACCCAUGUAUGAACCAAUAGCUGGAAACAGCAAUGUAAGAAGGCCGCUCCGACA”, the “apparent Kd” value runs as follows: under setting [3], 0.00582 µM; under setting [4], 0.0285 µM.

Consider “AAACACGGACAUGAGGAUCACCCAUGUGGCGAAAGCCUUGGGAGAAGGCCGAUAGCAAAGCUAUCGGAGGAUAUCCAUACCGUG”, for which the “apparent Kd” value is, setting by setting: under setting [1], 0.0198 µM; under setting [2], 0.00772 µM.

As to “UCGGCGCGAGGAUAUGCGGCUGGUGCUUCGGGCUCUGGCGUACAUGAGGAUCACCCAUGUAGAAGGCGCGCCGC”, the “apparent Kd” value turned out to be 0.0131 µM under setting [3] and 0.0143 µM under setting [4].

As to “UUAAUAAUACAAGGAUAUCUAUUGUUCUUUCGACAUACAUGAGGAUCACCCAUGUUAAUAUAUAUAGAGAAGGUGUAUUUUCAG”, the “apparent Kd” value under setting [1] turned out to be 0.028 µM and the “apparent Kd” value under setting [2] was found to be 0.0245 µM.

“AAUUAUUUGUAGAAGGAAGGAGAUUUUGUAUUCUUAGGAUAUACUAUUACAUGAGGAUCACCCAUGUUUGAAGGGUUGCAAUGU”: the “apparent Kd” value was 0.0475 µM under setting [3] and 0.0598 µM under setting [4].

Take “CAGGUAGCUACAGGAUAUACACGUCUGGAUAAACCAGACGAAUAACCCACAUGAGGAUCACCCAUGUAGAAGGGUAGCUGCCUG”: the “apparent Kd” value by setting is: under setting [3], 0.0154 µM; under setting [4], 0.0213 µM.

Turning to “GAGUGACAUGAGGAUCACCCAUGUGAGGAUAUCGGACGGACCAAAUUAACAAUAAUUGCGAGAAGGCACAUCGG”, the “apparent Kd” value is, setting by setting: under setting [3], 0.0602 µM; under setting [4], 0.0923 µM.

For “AGUCAUACAGGAUAUACAUGAGGAUCACCCAUGUAAAUCCUAAAUGGGUGAUCCUCAUGUAGAAGGGUAUGACA”, the “apparent Kd” value came out at 0.0207 µM under setting [3] and 0.0171 µM under setting [4].

Take “AAUUAUAUACAGAAGGAGUUAUAUUGAGUAUUACUAGGAUAUGUUCACAUGAGGAUCACCCAUGUCAUAUUGGGAUUUAUUAUA”: the “apparent Kd” value is 0.0216 µM under setting [3] and 0.0279 µM under setting [4].

Take “CGUGCGUAUGUGAGGAUAUGCUGGUCCUUGGCUCGGCAGAAGGCACAUGAGGAUCACCCAUGUGGUGUCGUACU”: the “apparent Kd” value was 0.0689 µM under setting [3] and 0.179 µM under setting [4].

As for “CUUCAGUAAGGAUAUCAGCUUAGGAGGUUGGUAAUGAGAGCUGAGAAGGUACAUGAGGAUCACCCAUGUUAGUU”, the “apparent Kd” value was determined as 0.0203 µM under setting [3] and 0.033 µM under setting [4].

For “GGAUAGGACAGAGGAUAUACGUGCUAGAGAUAAUAGCAAAAUUUCCUCACAUGAGGAUCACCCAUGUAGAAGGCUGUCCUAUCG”, the “apparent Kd” value by setting is: under setting [3], 0.0195 µM; under setting [4], 0.25 µM.

With “AAUAAGUGAGGAUAUGCGUCUGGUCCCGGGAGGGCUAUAUAACAUGAGGAUCACCCAUGUAGAAGGCACAAUAA”, the “apparent Kd” value came to 0.0168 µM under setting [3] and 0.0139 µM under setting [4].

“GGAUGACAAAGUCAUCCAAUACGAACAUGAGGAUCACCCAUGUAGGAUAUGCUAGUCAAAGACUAGCAGAAGGACAUGUGCCUU”: the “apparent Kd” value was determined as 0.0392 µM under setting [3] and 0.238 µM under setting [4].

With “GCGUAUUUAAUAUAUAUAAAACUGUCAGAAGGUGAUAAGACGACAUGAGGAUCACCCAUGUAAUUCAAGGAUAUGAUAAUGCGC”, the “apparent Kd” value by setting is: under setting [1], 0.0373 µM; under setting [2], 0.0203 µM.

On to “CGGCCGCUACGCCGGCUCGACGCACAGGAUAUGCUGUUACAUGAGGAUCACCCAUGUGGCCAUGAGCAGAAGGGUGAUUCGCGA”, for which the “apparent Kd” value is, setting by setting: under setting [1], 0.0489 µM; under setting [2], 0.0309 µM.

With “AAUAAACUCACAGGAUAUAGCAGAGGUCGCGUGAACUUACAGGCAACGAUGCUAGAAGGGUGACCACAUGAGGAUCACCCAUGU”, the “apparent Kd” value runs as follows: under setting [1], 0.52 µM; under setting [2], 0.145 µM.

In the case of “GGAGCCGGUACUGAGGAUAUUCAUAUUAAAACAUGAGGAUCACCCAUGUAGGCCAGAAGGCCUUGGGAGAAGGCAGGCCAGCUCG”, the “apparent Kd” value under setting [1] was 0.378 µM and the “apparent Kd” value under setting [2] is 0.0314 µM.

For the sequence “AGAAGGCUACAGAAGGGACACACACGGUGGGAGUCAGGAUAUGUAGAGAAAACGUUACAUGAGGAUCACCCAUGUAGACCUUCC”, the “apparent Kd” value was determined as 0.0739 µM under setting [1] and 0.0168 µM under setting [2].

In the case of “UUAUUUGUACAAGGAUAUCUAUUAUAUUCACGUCCUACAUGAGGAUCACCCAUGUUAUAUAUUUUAGAGAAGGUGUAUUGUCUG”, the “apparent Kd” value is, setting by setting: under setting [1], 0.0319 µM; under setting [2], 0.0353 µM.

For the sequence “GUAGCAUACCGAGGAUAUUCAUACCCGAAAGGGACAUGAGGAUCACCCAUGUGGCGAAAGCCUUGGGAGAAGGCGGAAUGCUAC”, the “apparent Kd” value runs as follows: under setting [1], 0.58 µM; under setting [2], 0.0244 µM.

“CGGAGGUCAGGAUAUGCAUGGCGGGACUUGCGUCGUGGCGUGCAGAAGGGACAUGAGGAUCACCCAUGUGGAGU”: the “apparent Kd” value reads like this: under setting [3], 0.147 µM; under setting [4], 0.216 µM.

With “AACUCGUUAGGAUAUACCGCCAACGAUACCUCGUGAAACAUACAUGAGGAUCACCCAUGUAGAAGGAGCGAGCA”, the “apparent Kd” value amounted to 0.0169 µM under setting [3] and 0.0233 µM under setting [4].

Turning to “AGGUAACAUGAGGAUCACCCAUGUCAGGAUAUCAUGAAGAGGAGAUUAGAGGAGAGGUUGAGAAGGGACUAUAU”, the “apparent Kd” value turned out to be 0.076 µM under setting [3] and 0.0574 µM under setting [4].

Consider “GAACACGGAGGAUAUACAUGAGGAUCACCCAUGUUGAUCCUCAUUAAAAUUGAUAACUGUAGAAGGCCGUGAUA”, for which the “apparent Kd” value is, setting by setting: under setting [3], 0.0447 µM; under setting [4], 0.0222 µM.

Consider “CGCAAUGAUGGUAGUAAUAGAGCAUAGGAUAUGCUUGUACAUGAGGAUCACCCAUGUUAUAUUUUGCAGAAGGGUGUAAUUGCG”, for which the “apparent Kd” value under setting [1] amounted to 0.309 µM and the “apparent Kd” value under setting [2] was found to be 0.159 µM.

Take “AAGUAUAGAGGAUAUAGUAAGUACUACAUGAGGAUCACCCAUGUUCUUCAUUACGUAUUUCUAGAAGGCUGAUAAA”: the “apparent Kd” value is, setting by setting: under setting [3], 0.376 µM; under setting [4], 0.581 µM.

Regarding “UUUUUACAUGAGGAUCACCCAUGUGAGGAUAUGGUUUCGCUGGCCGUAGCCAGUGGAACCAGAAGGCGCGUGAU”, the “apparent Kd” value amounted to 0.095 µM under setting [3] and 0.136 µM under setting [4].

“AAUUUACAGCUAGGAUAUACAUGAGGAUCACCCAUGUGACGAUCGGAUCUUAUGAUCGUGUCCGUGUAGAAGGAGCAAAUAAGA”: the “apparent Kd” value is 0.00815 µM under setting [3] and 0.01 µM under setting [4].

Consider “UCGAUAAGGAGAGGAUAUGGACAUGAGGAUCACCCAUGUACAUGGGAAUAUAUACUGAAUUUUUACUAGAAGGCUUACAUAAUU”, for which the “apparent Kd” value by setting is: under setting [3], 0.0164 µM; under setting [4], 0.0148 µM.

In the case of “UUGGUUGUCGUAGGAUAUGUAGGAUAUUCCUACAUGAGGAUCACCCAUGUUCGCAUGGAAGAAGGACAGAAGGACGAUGACCAG”, the “apparent Kd” value runs as follows: under setting [1], 1.24 µM; under setting [2], 0.00967 µM.

For the sequence “UGUCGGAGCAGAGGAUAUAACAUGAGGAUCACCCAUGUAUGAACCAAUAGCUGGAAACAGCAAUGUAAGAAGGCUGCUCCGACA”, the “apparent Kd” value under setting [3] was found to be 0.0058 µM and the “apparent Kd” value under setting [4] came out at 0.00669 µM.

For the sequence “UGUUGUAUUACAGGAUAUCUAUUAGUUUUAUUUAGAGAAGGGUAUUCACAUGAGGAUCACCCAUGUAUAUACGAGGAAGUUGUG”, the “apparent Kd” value amounted to 0.0578 µM under setting [1] and 0.0603 µM under setting [2].

For the sequence “UUAAUUAACAAGAAGGCUUACAUGAGGAUCACCCAUGUUGUACAUGGAUAAAGAGGAUAUUGCUAAUAAUUAUUUAUCUUAAUU”, the “apparent Kd” value stood at 0.0615 µM under setting [3] and 0.0373 µM under setting [4].

Regarding “ACAUGAGGAUCACCCAUGUUAAAUUAGGAUAUAUGACUGCACAUGAGGUUCACCCAUGUUCUACCGUAGAAGGGAUAAAUAAUU”, the “apparent Kd” value runs as follows: under setting [1], 0.0526 µM; under setting [2], 0.0594 µM.

In the case of “AAAAAGGGAGGAUAUACAUGAGUAGAUCGUGUAAAAAAAAUACAUGAGGAUCACCCAUGUAGAAGGCCCAAAAA”, the “apparent Kd” value amounted to 0.231 µM under setting [3] and 0.0882 µM under setting [4].

Take “GGAAAACAUGAGGAUCACCCAUGUGAGGAUAUCGAUGUCCAAAAACCAGUGCGGGACUCGAGAAGGCACUUGGA”: the “apparent Kd” value reads like this: under setting [3], 0.0491 µM; under setting [4], 0.0263 µM.

For the sequence “GCACUUACGUUAGGAUAUGUAUCGGAAAACGAUACAGAAGGAAUAUGGGAACAUGAGGAUCACCCAUGUUCCUGAGACAAGUGC”, the “apparent Kd” value reads like this: under setting [1], 0.0465 µM; under setting [2], 0.0264 µM.

With “AUCAGCUCGUCAGGAUAUACGUCACUGCGUCAGCAGUGUGGUAAGAUCACAUGAGGAUCACCCAUGUAGAAGGGACUAGCUGAU”, the “apparent Kd” value was determined as 0.0148 µM under setting [3] and 0.294 µM under setting [4].

As to “AGUAGACAAGGAUAUACAUGAGGAUCACCCAUGUGUGAAGGCCAGGAGGCUCCUCCCUGUAGAAGGUGUCGAGU”, the “apparent Kd” value came to 0.104 µM under setting [3] and 0.293 µM under setting [4].

With “UCACGGGACUAAGGAUAUACAUGAUCCAUUUUUGUAGAAGGUAGAAUGUUAGAUCAUAAACUAAACAUGAGGAUCACCCAUGUU”, the “apparent Kd” value is, setting by setting: under setting [3], 0.0235 µM; under setting [4], 0.0225 µM.

These data come from the EternaBench riboswitch data.
